ChEMBL document CHEMBL1131936, “Structure-activity relationships of a series of benzothiophene-derived NPY Y1 antagonists: optimization of the C-2 side chain” (Bioorg Med Chem Lett, 1999)

Columns and labels:
[1] = target: T1, Neuropeptide Y receptor type 1 (Homo sapiens, UniProt P25929); assay: Ability to displace [125I]pPYY from AV12 cell line stably transfected with cloned human neuropeptide Y receptor type 1.; assay type: cell-based
T1 sequence (P25929 whole entry): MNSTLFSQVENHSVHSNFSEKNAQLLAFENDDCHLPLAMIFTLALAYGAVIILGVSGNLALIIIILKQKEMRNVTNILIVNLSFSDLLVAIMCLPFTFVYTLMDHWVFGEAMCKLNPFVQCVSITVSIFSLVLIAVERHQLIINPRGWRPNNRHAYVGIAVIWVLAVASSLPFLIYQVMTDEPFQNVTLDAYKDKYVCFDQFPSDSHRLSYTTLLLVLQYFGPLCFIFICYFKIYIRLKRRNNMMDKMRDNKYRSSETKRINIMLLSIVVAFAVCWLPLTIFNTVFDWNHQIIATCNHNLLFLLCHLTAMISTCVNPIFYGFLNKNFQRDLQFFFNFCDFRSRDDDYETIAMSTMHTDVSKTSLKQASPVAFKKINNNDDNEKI
In short: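 Membranes prepared from AV12 cells stably transfected with the human Y1 receptor; test compound displacement of 125I-porcine PYY binding measured, method as previously reported. Ki reported in μM.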

[2] = target: T1, Neuropeptide Y receptor type 1; assay: Functional Neuropeptide Y receptor type 1 antagonism was evaluated by its ability to reverse NPY induced inhibition of forskolin-stimulated cyclic AMP production in SK-N-MC cells; assay type: cell-based
In short: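 SK-N-MC cells; forskolin-stimulated cyclic AMP production inhibited by NPY, and test compound reversal of this inhibition measured. Ki derived, n = 2–3 determinations.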

Ki [1] | Ki [2] | SMILES
0.45 µM |  | CN(C)C1CCN(CCc2c(COc3ccccc3CO)sc3ccccc23)CC1
2.83 µM |  | Cc1ccc(OCc2sc3ccccc3c2CCN2CCC(N(C)C)CC2)c(C(C)(C)C)c1
88 µM |  | CN(C)C1CCN(CCc2c(CO)sc3ccccc23)CC1
0.14 µM | 4.7 µM | CN(C)C1CCN(CCc2c(COc3ccc(Cl)cc3Cl)sc3ccccc23)CC1
0.66 µM |  | CNCc1cc(Br)ccc1OCc1sc2ccccc2c1CCN1CCC(N(C)C)CC1
0.42 µM |  | Cc1ccccc1OCc1sc2ccccc2c1CCN1CCC(N(C)C)CC1
0.12 µM |  | CN(C)C1CCN(CCc2c(COc3ccc(Br)cc3Br)sc3ccccc23)CC1
3.8 µM |  | CN(C)C1CCN(CCc2c(C(O)c3ccc(Cl)cc3Cl)sc3ccccc23)CC1 (stereo unspecified)
11.1 µM |  | Clc1ccc(OCc2sc3ccccc3c2CN2CCCCC2)cc1
0.31 µM |  | CN(C)C1CCN(CCc2c(COc3ccc(Cl)cc3)sc3ccccc23)CC1
1.9 µM |  | Clc1ccc(OCc2sc3ccccc3c2CCN2CCCCC2)cc1
0.16 µM |  | CN(C)C1CCN(CCc2c(COc3ccc(Br)cc3)sc3ccccc23)CC1
0.013 µM |  | CN(C)C1CCN(CCc2c(COc3ccc(Br)cc3C#N)sc3ccccc23)CC1
0.015 µM | 1.2 µM | CN(C)C1CCN(CCc2c(COc3ccc(Br)cc3CO)sc3ccccc23)CC1
3.7 µM |  | CN(C)C1CCN(CCc2c(COc3ccc(-c4ccccc4)cc3)sc3ccccc23)CC1
0.172 µM |  | CN(C)C1CCN(CCc2c(COc3ccc(Br)cc3C(N)=O)sc3ccccc23)CC1
7.9 µM |  | CN(C)C1CCN(CCc2c(C#Cc3ccc(Cl)cc3Cl)sc3ccccc23)CC1
0.078 µM |  | Cc1ccc(OCc2sc3ccccc3c2CCN2CCC(N(C)C)CC2)c(Br)c1
2.3 µM |  | CN(C)C1CCN(CCc2c(C(=O)Nc3ccc(Cl)cc3Cl)sc3ccccc23)CC1
1.26 µM |  | CN(C)C1CCN(CCc2c(COc3ccccc3)sc3ccccc23)CC1
2.42 µM |  | Cc1cc(C)c(OCc2sc3ccccc3c2CCN2CCC(N(C)C)CC2)c(C)c1
4.5 µM |  | CN(C)C1CCN(CCc2c(/C=N/Nc3ccc(Cl)cc3Cl)sc3ccccc23)CC1
1.7 µM |  | CN(C)C1CCN(CCc2c(CNc3ccc(Cl)cc3Cl)sc3ccccc23)CC1
0.74 µM |  | CN(C)C1CCN(CCc2c(COc3ccc(C(F)(F)F)cc3)sc3ccccc23)CC1
5.8 µM |  | CN(C)C1CCN(CCc2c(C(Oc3ccc(Cl)cc3Cl)c3ccccc3)sc3ccccc23)CC1 (stereo unspecified)

Ki [1] | Ki [2] | SMILES
0.42 µM |  | Cc1cc(Br)ccc1OCc1sc2ccccc2c1CCN1CCC(N(C)C)CC1
0.45 µM |  | CN(C)C1CCN(CCc2c(COc3ccccc3Br)sc3ccccc23)CC1
4 µM |  | COC(c1ccc(Cl)cc1Cl)c1sc2ccccc2c1CCN1CCC(N(C)C)CC1 (stereo unspecified)
2.8 µM |  | CN(C)C1CCN(CCc2c(CCOc3ccc(Cl)cc3Cl)sc3ccccc23)CC1
2.43 µM |  | CN(C)Cc1cc(Br)ccc1OCc1sc2ccccc2c1CCN1CCC(N(C)C)CC1
0.72 µM |  | CN(C)C1CCN(CCc2c(COc3ccc(Br)cc3C(F)(F)F)sc3ccccc23)CC1
0.69 µM |  | CC(CN1CCC(N(C)C)CC1)c1c(COc2ccc(Cl)cc2Cl)sc2ccccc12 (stereo unspecified)
0.19 µM |  | CN(C)C1CCN(CCc2c(COc3ccc(CO)cc3Br)sc3ccccc23)CC1
12.6 µM |  | CN(C)C1CCN(CCc2c(/C=N/c3ccc(Cl)cc3Cl)sc3ccccc23)CC1
3.6 µM |  | CN(C)C1CCN(CCc2c(COc3c(Br)cc(Br)cc3Br)sc3ccccc23)CC1
0.37 µM |  | Cc1ccc(OCc2sc3ccccc3c2CCN2CCC(N(C)C)CC2)cc1
0.98 µM |  | C=CCc1ccccc1OCc1sc2ccccc2c1CCN1CCC(N(C)C)CC1
12 µM |  | CN(C)C1CCN(CCc2c(C(C)(C)Oc3ccc(Cl)cc3Cl)sc3ccccc23)CC1
4.2 µM |  | CN(C)C1CCN(CCc2c(Cc3ccc(Cl)cc3Cl)sc3ccccc23)CC1
0.011 µM |  | COCc1cc(Br)ccc1OCc1sc2ccccc2c1CCN1CCC(N(C)C)CC1
0.38 µM |  | CN(C)C1CCN(CCc2c(COc3ccc(C#N)cc3Br)sc3ccccc23)CC1
5.6 µM |  | CN(C)C1CCN(CCc2c(C(=O)c3ccc(Cl)cc3Cl)sc3ccccc23)CC1
6.5 µM |  | CN(C)C1CCN(CCc2c(-c3ccc(Cl)cc3Cl)sc3ccccc23)CC1
1.7 µM |  | CC(Oc1ccc(Cl)cc1Cl)c1sc2ccccc2c1CCN1CCC(N(C)C)CC1 (stereo unspecified)
12.4 µM |  | CN(C)C1CCN(CCc2c(/C=C/c3ccc(Cl)cc3Cl)sc3ccccc23)CC1
2.76 µM |  | CN(C)C1CCN(CCc2c(COc3ccccc3C=O)sc3ccccc23)CC1
2.6 µM |  | Clc1ccc(OCc2sc3ccccc3c2CCCN2CCCCC2)cc1
0.12 µM |  | Cc1ccc(OCc2sc3ccccc3c2CCN2CCC(N(C)C)CC2)c(C)c1
0.38 µM |  | CN(C)C1CCN(CCc2c(COc3ccccc3I)sc3ccccc23)CC1
